Reference: ChEMBL document CHEMBL1667789, “Synthesis of 4H-chromene, coumarin, 12H-chromeno[2,3-d]pyrimidine derivatives and some of their antimicrobial and cytotoxicity activities” (2011)
Active and inactive are the calls of the source. No cut-off for these calls is given here.

What was measured:
Bacillus subtilis = assay: Antimicrobial activity against Bacillus subtilis ATCC 6633 at 25 ug/ml by agar diffusion method; type: functional; conditions: for zone of inhibition at 25 µg/mL: read-out: DIZ
In short: (§1)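 Agar diffusion on Mueller-Hinton agar. Bacterial strains came from the NODCAR Microbiology laboratory culture collection. Ampicillin was the reference standard.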

[1] = tested on: Staphylococcus epidermidis; assay: Antimicrobial activity against Staphylococcus epidermidis ATCC 12228 at 25 ug/ml by agar diffusion method; type: functional; conditions: for zone of inhibition at 25 µg/mL: read-out: DIZ; in short: as §1
Cancer cell lines = assay: Cytotoxicity against human Lung cancer cells; type: functional, cell-based
In short: (§2)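 Human tumour lines were MCF-7 (breast adenocarcinoma) and HCT (described as lung carcinoma). Cytotoxicity was read by a cell viability assay, with IC50 derived from it.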

Candida albicans = assay: Antifungal activity against Candida albicans ATCC 10231 at 25 ug/ml by agar diffusion method; type: functional; conditions: for zone of inhibition at 25 µg/mL: read-out: DIZ
In short: (§3)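 Agar diffusion on Sabouraud's agar. Fungal strains came from the NODCAR Microbiology laboratory culture collection. Mycostatine was the reference standard.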

MCF7 = assay: Cytotoxicity against human MCF7 cells; type: functional, cell-based; in short: as §2
Bacillus pumilus = assay: Antimicrobial activity against Bacillus pumilus ATCC 14884 at 25 ug/ml by agar diffusion method; type: functional; conditions: for zone of inhibition at 25 µg/mL: read-out: DIZ; in short: as §1
[2] = tested on: Bordetella bronchiseptica; assay: Antimicrobial activity against Bordetella bronchiseptica ATCC 4617 at 25 ug/ml by agar diffusion method; type: functional; conditions: for zone of inhibition at 25 µg/mL: read-out: DIZ; in short: as §1
Saccharomyces cerevisiae = assay: Antifungal activity against Saccharomyces cerevisiae ATCC 9080 at 25 ug/ml by agar diffusion method; type: functional; conditions: for zone of inhibition at 25 µg/mL: read-out: DIZ; in short: as §3
Staphylococcus aureus = assay: Antimicrobial activity against Staphylococcus aureus ATCC 29737 at 25 ug/ml by agar diffusion method; type: functional; conditions: for zone of inhibition at 25 µg/mL: read-out: DIZ; in short: as §1
Escherichia coli = assay: Antimicrobial activity against Escherichia coli ATCC 14169 at 25 ug/ml by agar diffusion method; type: functional; conditions: for zone of inhibition at 25 µg/mL: read-out: DIZ; in short: as §1

Molecule | diameter of the inhibition zone (DIZ) (Bacillus subtilis) | diameter of the inhibition zone (DIZ) [1] | Activity (Cancer cell lines) | diameter of the inhibition zone (DIZ) (Candida albicans) | Activity (MCF7) | diameter of the inhibition zone (DIZ) (Bacillus pumilus) | diameter of the inhibition zone (DIZ) [2] | diameter of the inhibition zone (DIZ) (Saccharomyces cerevisiae) | diameter of the inhibition zone (DIZ) (Staphylococcus aureus) | diameter of the inhibition zone (DIZ) (Escherichia coli) | zone of inhibition at 25 µg/mL (Bacillus subtilis) [mm] | zone of inhibition at 25 µg/mL [1] [mm] | zone of inhibition at 25 µg/mL (Candida albicans) [mm] | zone of inhibition at 25 µg/mL (Bacillus pumilus) [mm] | zone of inhibition at 25 µg/mL [2] [mm] | zone of inhibition at 25 µg/mL (Saccharomyces cerevisiae) [mm] | zone of inhibition at 25 µg/mL (Staphylococcus aureus) [mm] | zone of inhibition at 25 µg/mL (Escherichia coli) [mm] | inhibition zone (IZ) (Saccharomyces cerevisiae) [mm]
CCN(CC)c1ccc2c(c1)OC(N)=C(C#N)C2c1ccc(F)cc1 (stereo unspecified) | inactive | inactive | Not toxic | inactive | Not toxic | inactive | inactive | inactive | inactive | inactive |  |  |  |  |  |  |  |  | 
CCN(CC)c1ccc2c(c1)Oc1ncn(N)c(=N)c1C2c1ccc(Br)cc1 (stereo unspecified) |  |  |  |  |  |  |  |  |  |  | 15 | 22 | 15 | 25 | 21 | 22 | 24 | 16 | 
CCO/C=N/C1=C(C#N)C(c2ccc(Br)cc2)c2ccc(N(CC)CC)cc2O1 (stereo unspecified) | inactive | inactive |  | inactive |  | inactive | inactive | inactive | inactive | inactive |  |  |  |  |  |  |  |  | 
CC1(C)S[C@@H]2[C@H](NC(=O)[C@H](N)c3ccccc3)C(=O)N2[C@H]1C(=O)O [AMPICILLIN] |  |  |  |  |  |  |  |  |  |  | 25 | 25 |  | 20 | 24 |  | 26 | 25 | 
CCO/C=N/C1=C(C#N)C(c2ccc(Cl)cc2)c2ccc(N(CC)CC)cc2O1 (stereo unspecified) | inactive | inactive |  | inactive |  | inactive | inactive | inactive | inactive | inactive |  |  |  |  |  |  |  |  | 
CCN(CC)c1ccc2c(c1)Oc1ncnc(N)c1C2c1ccc(Cl)cc1 (stereo unspecified) |  |  |  |  |  |  |  |  |  |  | 21 | 24 | 15 | 25 | 21 | 20 | 25 | 20 | 
CCN(CC)c1ccc2c(c1)Oc1ncn(C)c(=N)c1C2c1ccc(Cl)cc1 (stereo unspecified) |  |  |  |  |  |  |  |  |  |  | 21 | 25 | 14 | 25 | 20 | 20 | 24 | 21 | 
CCOC(=O)C1=C(N)Oc2cc(N(CC)CC)ccc2C1c1ccc(Br)cc1 (stereo unspecified) | inactive | inactive | Not toxic | inactive | Not toxic | inactive | inactive | inactive | inactive | inactive |  |  |  |  |  |  |  |  | 
CCN(CC)c1ccc2c(c1)OC(N)=C(C#N)C2c1ccc(Br)cc1 (stereo unspecified) | inactive | inactive |  | inactive |  | inactive | inactive | inactive | inactive | inactive |  |  |  |  |  |  |  |  | 
NYSTATIN |  |  |  |  |  |  |  |  |  |  |  |  |  |  |  |  |  |  | 24
CCN(CC)c1ccc2c(-c3ccc(Br)cc3)c(C#N)c(=O)oc2c1 | inactive | inactive |  | inactive |  | inactive | inactive | inactive | inactive | inactive |  |  |  |  |  |  |  |  | 
CCOC(=O)C1=C(N)Oc2cc(N(CC)CC)ccc2C1c1ccc(F)cc1 (stereo unspecified) | inactive |  |  | inactive |  | inactive | inactive | inactive |  | inactive |  | 14 |  |  |  |  | 14 |  | 
CCN(CC)c1ccc2c(c1)OC(/N=C/N(C)C)=C(C#N)C2c1ccc(Cl)cc1 (stereo unspecified) | inactive | inactive |  | inactive |  | inactive | inactive | inactive | inactive | inactive |  |  |  |  |  |  |  |  | 
CCN(CC)c1ccc2c(-c3ccc(F)cc3)c(C#N)c(=O)oc2c1 | inactive |  |  | inactive |  | inactive | inactive | inactive |  | inactive |  | 14 |  |  |  |  | 13 |  | 
CCN(CC)c1ccc2c(c1)OC(N)=C(C#N)C2c1ccc(Cl)cc1 (stereo unspecified) | inactive |  |  | inactive |  | inactive | inactive | inactive |  | inactive |  | 15 |  |  |  |  | 14 |  | 
CCN(CC)c1ccc2c(c1)Oc1nc(C)[nH]c(=O)c1C2c1ccc(Cl)cc1 (stereo unspecified) | inactive | inactive |  | inactive |  | inactive | inactive | inactive | inactive | inactive |  |  |  |  |  |  |  |  | 
CCN(CC)c1ccc2c(c1)OC(/N=C/N)=C(C#N)C2c1ccc(Cl)cc1 (stereo unspecified) | inactive | inactive |  | inactive |  | inactive | inactive | inactive | inactive | inactive |  |  |  |  |  |  |  |  | 
CCN(CC)c1ccc2c(c1)OC(/N=C/c1ccccc1)=C(C#N)C2c1ccc(Cl)cc1 (stereo unspecified) | inactive | inactive |  | inactive |  | inactive | inactive | inactive | inactive | inactive |  |  |  |  |  |  |  |  | 
CCN(CC)c1ccc2c(c1)Oc1ncn(N)c(=N)c1C2c1ccc(Cl)cc1 (stereo unspecified) |  |  |  |  |  |  |  |  |  |  | 17 | 24 | 16 | 27 | 22 | 24 | 26 | 17 | 
CCN(CC)c1ccc2c(c1)OC(N(C(C)=O)C(C)=O)=C(C#N)C2c1ccc(Cl)cc1 (stereo unspecified) | inactive | inactive |  | inactive |  | inactive | inactive | inactive | inactive | inactive |  |  |  |  |  |  |  |  | 
CCOC(=O)C1=C(N)Oc2cc(N(CC)CC)ccc2C1c1ccc(Cl)cc1 (stereo unspecified) | inactive | inactive |  | inactive |  | inactive | inactive | inactive | inactive | inactive |  |  |  |  |  |  |  |  | 
CCN(CC)c1ccc2c(-c3ccc(Cl)cc3)c(C#N)c(=O)oc2c1 | inactive | inactive |  | inactive |  | inactive | inactive | inactive | inactive | inactive |  |  |  |  |  |  |  |  | 
